Measurements taken from EPA's CvTdb concentration-time database.
“And” between values parts separate entries of the source, which are not always exact repeats. Equal entries are not always repeated.

Test system: mouse
Assay: concentration in blood after dosing; negative times count back from the end of exposure
Conditions: dosed: tert-amyl methyl ether, inhalation, duration: 6 hr, CD-1 (Charles River)
Outline: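 Points were largely digitised from plot screenshots with WebPlotDigitizer or otherwise copied from tables, and they remain in the units each source reported. They come from published in vivo toxicokinetic studies and two structured collections. Sampling and analytical methods follow each source and were often not reported.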

CCC(C)(C)O [tertiary amyl alcohol]
male
Conditions	concentration in blood
0.1295 h, 2500 ppm	209000 ng/mL
0.1808 h, 500 ppm	29600 ng/mL
0.1823 h, 500 ppm	32600 ng/mL
0.1835 h, 500 ppm	34900 ng/mL
0.1993 h, 2500 ppm	170000 ng/mL
0.2 h, 2500 ppm	165000 ng/mL
0.2011 h, 2500 ppm	158000 ng/mL
0.5116 h, 500 ppm	16700 ng/mL
0.5437 h, 500 ppm	19500 ng/mL
0.545 h, 500 ppm	22000 ng/mL
0.5455 h, 500 ppm	23100 ng/mL
0.5766 h, 2500 ppm	194000 ng/mL
0.5768 h, 2500 ppm	193000 ng/mL
0.5776 h, 2500 ppm	187000 ng/mL
0.59 h, 2500 ppm	109000 ng/mL
1.057 h, 500 ppm	3620 ng/mL
1.059 h, 500 ppm	7190 ng/mL
1.061 h, 500 ppm	12200 ng/mL
1.062 h, 500 ppm	12600 ng/mL
1.12 h, 2500 ppm	175000 ng/mL
1.123 h, 2500 ppm	155000 ng/mL and 153000 ng/mL and 151000 ng/mL
1.914 h, 500 ppm	752 ng/mL
1.945 h, 500 ppm	139 ng/mL
2.052 h, 2500 ppm	105000 ng/mL
2.058 h, 2500 ppm	66500 ng/mL and 65300 ng/mL
2.059 h, 2500 ppm	57700 ng/mL
4.101 h, 2500 ppm	3630 ng/mL and 1940 ng/mL
9.951 h, 500 ppm	73.9 ng/mL
10.17 h, 2500 ppm	1840 ng/mL
17.96 h, 500 ppm	8.51 ng/mL
18.11 h, 2500 ppm	2120 ng/mL
126 s, 500 ppm	44300 ng/mL
133 s, 2500 ppm	192000 ng/mL
137 s, 2500 ppm	184000 ng/mL
138 s, 2500 ppm	183000 ng/mL
151 s, 500 ppm	57900 ng/mL
343 s, 500 ppm	42500 ng/mL

male, during exposure
Conditions	concentration in blood
-6 h, 100 ppm	3.59 ng/mL
-5.999 h, 500 ppm	1220 ng/mL
-5.907 h, 500 ppm	2450 ng/mL
-5.876 h, 500 ppm	2750 ng/mL
-5.873 h, 2500 ppm	2950 ng/mL
-5.818 h, 100 ppm	247 ng/mL and 289 ng/mL
-5.817 h, 100 ppm	326 ng/mL and 401 ng/mL
-5.814 h, 500 ppm	4080 ng/mL
-5.771 h, 100 ppm	487 ng/mL
-5.747 h, 2500 ppm	7170 ng/mL
-5.725 h, 100 ppm	600 ng/mL
-5.72 h, 500 ppm	7750 ng/mL
-5.659 h, 100 ppm	386 ng/mL and 450 ng/mL
-5.567 h, 500 ppm	6220 ng/mL
-5.507 h, 500 ppm	5100 ng/mL
-5.476 h, 100 ppm	694 ng/mL
-5.474 h, 500 ppm	9590 ng/mL
-5.464 h, 2500 ppm	25700 ng/mL
-5.433 h, 2500 ppm	29900 ng/mL
-5.244 h, 2500 ppm	40100 ng/mL
-5.135 h, 500 ppm	11400 ng/mL and 11600 ng/mL
-5.134 h, 500 ppm	13700 ng/mL and 14100 ng/mL
-4.958 h, 100 ppm	720 ng/mL
-4.937 h, 100 ppm	510 ng/mL
-4.936 h, 100 ppm	630 ng/mL
-4.934 h, 100 ppm	828 ng/mL
-4.899 h, 2500 ppm	67100 ng/mL
-4.898 h, 2500 ppm	64100 ng/mL and 61600 ng/mL
-4.897 h, 2500 ppm	57400 ng/mL
-4.057 h, 500 ppm	20900 ng/mL
-4.055 h, 500 ppm	23900 ng/mL
-4.054 h, 500 ppm	26200 ng/mL and 27300 ng/mL
-4 s, 500 ppm	33800 ng/mL
-3.898 h, 100 ppm	686 ng/mL
-3.897 h, 100 ppm	870 ng/mL
-3.895 h, 100 ppm	1130 ng/mL
-3.874 h, 100 ppm	926 ng/mL
-3.797 h, 2500 ppm	131000 ng/mL
-3.796 h, 2500 ppm	123000 ng/mL and 121000 ng/mL
-3.791 h, 2500 ppm	94900 ng/mL
-2.118 h, 500 ppm	33200 ng/mL
-2.087 h, 500 ppm	34400 ng/mL and 34600 ng/mL
-2.086 h, 500 ppm	36700 ng/mL
-1.99 h, 2500 ppm	155000 ng/mL
-1.979 h, 100 ppm	1160 ng/mL
-1.978 h, 100 ppm	1210 ng/mL
-1.96 h, 2500 ppm	162000 ng/mL
-1.957 h, 2500 ppm	146000 ng/mL
-1.953 h, 100 ppm	1570 ng/mL

CCC(C)(C)OC [tertiary amyl methyl ether]
Conditions	concentration in blood [ng/mL]
0.102 h, 100 ppm, male	239
0.1024 h, 100 ppm, male	295
0.1031 h, 100 ppm, male	389
0.1368 h, 500 ppm, male	3510
0.1371 h, 500 ppm, male	4130
0.1374 h, 500 ppm, male	4840
0.1381 h, 500 ppm, male	6060
0.1502 h, 100 ppm, male	655
0.1928 h, 2500 ppm, male	29900
0.1936 h, 2500 ppm, male	24400
0.3202 h, 500 ppm, male	2390
0.3841 h, 2500 ppm, male	24800
0.385 h, 2500 ppm, male	19700
0.3858 h, 2500 ppm, male	14700
0.4399 h, 100 ppm, male	209
0.444 h, 2500 ppm, female	22700
0.4444 h, 2500 ppm, female	20100
0.4448 h, 2500 ppm, female	17200
0.4618 h, 100 ppm, male	127
0.4629 h, 100 ppm, male	273
0.8712 h, 500 ppm, male	37.4
0.8718 h, 500 ppm, male	1260
0.9575 h, 2500 ppm, male	15100
0.9591 h, 2500 ppm, male	4950
0.9832 h, 2500 ppm, female	10000
1.014 h, 2500 ppm, female	15500
1.656 h, 100 ppm, male	2.6
2.039 h, 2500 ppm, male	5350
2.04 h, 2500 ppm, male	286
9.736 h, 500 ppm, male	67.1
9.816 h, 100 ppm, male	1.38
9.95 h, 2500 ppm, male	153
17.75 h, 100 ppm, male	3.94
17.86 h, 2500 ppm, male	441
57.5 min, 2500 ppm, male	10000
224 s, 2500 ppm, female	37500
226 s, 2500 ppm, female	34900
229 s, 2500 ppm, female	29400

during exposure
Conditions	concentration in blood
-171 s, 100 ppm, male	1330 ng/mL
-165 s, 100 ppm, male	1570 ng/mL
-160 s, 100 ppm, male	1750 ng/mL
-6 h, 100 ppm, male	1190 ng/mL
-6 h, 2500 ppm, male	19400 ng/mL
-5.956 h, 100 ppm, male	1080 ng/mL
-5.842 h, 100 ppm, male	1220 ng/mL
-5.755 h, 100 ppm, male	806 ng/mL
-5.69 h, 500 ppm, male	7230 ng/mL
-5.688 h, 500 ppm, male	9580 ng/mL
-5.663 h, 100 ppm, male	1040 ng/mL
-5.662 h, 100 ppm, male	1100 ng/mL
-5.642 h, 100 ppm, male	814 ng/mL
-5.627 h, 2500 ppm, female	37500 ng/mL
-5.168 h, 500 ppm, male	7230 ng/mL
-5.167 h, 500 ppm, male	8960 ng/mL
-5.138 h, 500 ppm, male	5900 ng/mL
-5.124 h, 100 ppm, male	780 ng/mL
-5.123 h, 100 ppm, male	866 ng/mL
-5.122 h, 100 ppm, male	1090 ng/mL
-5.094 h, 2500 ppm, female	64100 ng/mL
-5.092 h, 2500 ppm, female	54400 ng/mL
-5.089 h, 2500 ppm, female	32500 ng/mL
-5.084 h, 2500 ppm, male	49400 ng/mL
-5.083 h, 2500 ppm, male	44300 ng/mL
-5.081 h, 2500 ppm, male	34600 ng/mL
-5.077 h, 2500 ppm, male	9690 ng/mL
-5.053 h, 2500 ppm, male	59500 ng/mL
-4.247 h, 500 ppm, male	9570 ng/mL
-4.246 h, 500 ppm, male	11400 ng/mL
-4.245 h, 500 ppm, male	12000 ng/mL
-4.086 h, 100 ppm, male	926 ng/mL
-4.061 h, 100 ppm, male	1220 ng/mL
-4.06 h, 100 ppm, male	1360 ng/mL
-4.007 h, 2500 ppm, male	71700 ng/mL
-4.005 h, 2500 ppm, male	61100 ng/mL
-3.988 h, 2500 ppm, female	67100 ng/mL
-3.987 h, 2500 ppm, female	61600 ng/mL
-3.974 h, 2500 ppm, male	66600 ng/mL
-3.972 h, 2500 ppm, male	49300 ng/mL
-2.21 h, 500 ppm, male	33800 ng/mL
-2.166 h, 2500 ppm, male	78800 ng/mL
-2.165 h, 2500 ppm, male	72500 ng/mL
-2.164 h, 2500 ppm, male	66200 ng/mL
-2.159 h, 2500 ppm, female	96100 ng/mL
-2.144 h, 100 ppm, male	1310 ng/mL and 1340 ng/mL
-2.142 h, 100 ppm, male	1570 ng/mL
-2.129 h, 500 ppm, male	11900 ng/mL
-2.128 h, 500 ppm, male	13700 ng/mL
-2.127 h, 500 ppm, male	15500 ng/mL
-2.125 h, 2500 ppm, female	81400 ng/mL
-2.122 h, 100 ppm, male	1220 ng/mL
-0.1963 h, 500 ppm, male	12000 ng/mL
-0.1937 h, 500 ppm, male	17200 ng/mL
-0.1933 h, 500 ppm, male	17800 ng/mL
-0.1652 h, 2500 ppm, male	83400 ng/mL
-0.1636 h, 2500 ppm, male	73700 ng/mL
-0.1617 h, 2500 ppm, male	61500 ng/mL
-0.1057 h, 2500 ppm, female	101000 ng/mL
-0.1034 h, 2500 ppm, female	86400 ng/mL
-0.1026 h, 2500 ppm, female	81300 ng/mL
